Screening results (PubChem BioAssay)
PG9 Ab binder – binders of HIV-1 gp120 antibody PG9, primary screen, biochemical, TR-FRET; HIV-1 gp120 / PG9 antibody interaction; TR-FRET gp120-PG9 antibody binding; inhibition, % at 6.7 µM; actives 0.43% (n = 360,000); AID 624416, 2012; in the data active means inhibition above about 8.5%
Rev-erbA mod – modulators of Rev-erb alpha DNA binding, primary screen, biochemical, FITC-DNA, fluorescence polarization, uHTS. actives 0.79% (n = 370,000). Rev-erbα–FITC-DNA binding, 90 min. activity, % at 10 µM. Nuclear receptor subfamily 1 group D member 1 (Homo sapiens), P20393. AID 1259318, 2017;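 active means activity above about 14%, limit read from the data; passing the limit was not always enough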
NR2E3 ag-1 – inhibitors of NR2E3-RetCOR corepressor binding, primary screen, NR2E3 agonist project, biochemical, TR-FRET, GST-NR2E3, biotin-RetCOR | Photoreceptor-specific nuclear receptor (Homo sapiens), Q9Y5X4 | 1536-well | inhibition of corepressor binding, % at 4.78 µM | actives 0.12% (n = 320,000);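 active means percent inhibition above the cutoff of mean plus 3 SD of all tested compounds, set per screening campaign, cut at about 20% in these data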
Target sequence (Q9Y5X4 whole entry, looked up): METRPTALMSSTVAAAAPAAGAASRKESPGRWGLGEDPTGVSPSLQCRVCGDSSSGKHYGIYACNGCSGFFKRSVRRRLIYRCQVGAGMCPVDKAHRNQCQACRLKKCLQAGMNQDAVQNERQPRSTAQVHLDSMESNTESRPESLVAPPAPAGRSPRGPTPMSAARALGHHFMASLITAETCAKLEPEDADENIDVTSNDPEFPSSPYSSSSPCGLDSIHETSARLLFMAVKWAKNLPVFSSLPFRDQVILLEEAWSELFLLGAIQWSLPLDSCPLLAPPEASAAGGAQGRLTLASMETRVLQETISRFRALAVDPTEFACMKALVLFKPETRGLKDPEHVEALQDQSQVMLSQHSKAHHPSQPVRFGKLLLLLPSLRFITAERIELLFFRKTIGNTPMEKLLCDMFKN
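Material – GST-tagged NR2E3 plus biotinylated RetCOR corepressor · Quantity – NR2E3 fusion 1.35 nM · Times – 5 h incubation at 4 °C · Medium – pH 7.5 Tris-based buffer · Technique – TR-FRET, Eu(K)-anti-GST donor, streptavidin-D2 acceptor, ex 340, em 617/671 nm · Benchmarks – high control biotin, low control 0.6% DMSO · Format – 1536-well plates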
NR2E3 ag-2 – NR2E3 agonists in two-hybrid cells, primary screen, cell-based, luminescence, CHO-S, Gal4-NCOR/VP16-NR2E3. luciferase. inhibition of corepressor binding, % at 3.98 µM. actives 0.35% (n = 360,000). AID 602229, 2012;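 active means inhibition above the mean of all tested compounds plus 3 SD, cut at about 70% in these data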;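 further: higher means lower luciferase signal from less NR2E3 corepressor binding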
PG9 binder conf – binders of anti-gp120 antibody PG9, confirmation, biochemical, TR-FRET; shares compounds with PG9 Ab binder; TR-FRET PG9 antibody binding; inhibition, % at 6.7 µM; actives 90% (n = 1,500); in the data active means inhibition above about 9%
PGV04 Ab binding – binders of control antibody PGV04, counter-screen for PG9 antibody binder project, biochemical, TR-FRET, distinct HIV envelope site; shares compounds with PG9 Ab binder; TR-FRET PGV04 antibody-gp120 binding; actives 95% (n = 1,500); inhibition, % at 6.7 µM; in the data active means inhibition above about 9.5%
PG9 bind DR – small-molecule binders of antibody PG9, dose response, biochemical, TR-FRET, HIV-1 gp120 antibody; IC50, µM; shares compounds with PG9 Ab binder; TR-FRET PG9 antibody-gp120 binding inhibition; 95 tested, under 10 active; in the data active means IC50 below about 10 µM
PGV04 binding DR – binders of control antibody PGV04, dose response, counter-screen for PG9 antibody binder project, biochemical, TR-FRET, distinct HIV envelope site; AID 651937, 2012; shares compounds with PG9 Ab binder; IC50, µM; TR-FRET binding to control antibody PGV04; actives 20% (n = 95)
PG126 DR counter – binders of control antibody PG126, dose response, counter-screen for PG9 antibody binder project, biochemical, TR-FRET, distinct HIV envelope site; shares compounds with PG9 Ab binder; TR-FRET binding to antibody PG126, counterscreen; IC50, µM; actives 20% (n = 95); AID 651939, 2012
Large screens that a line does not name were inactive (follow-up assays come after a bar, where shown). Most compounds without a hit are left out; they make up all but 1.4% or so of the library. Unless noted, no stated cut-off is given here; in the data, active means IC50 below about 9 µM; inactive means the rest.

COCCNC(=O)c1cc(-c2cccnc2)nc2ccc(Br)cc12	PG9 Ab binder 8.6 | PG9 binder conf inactive | PGV04 Ab binding 14
C[C@H]1[C@@H](OC(=O)NC2CCCCC2)CC[C@@]23CCCN2C(=O)CCC[C@@H]13	none (no result: PG9 Ab binder, NR2E3 ag-1, NR2E3 ag-2)
COc1ccc(OCC(=O)NNC(=S)NC(=O)C2CC2)cc1	none (no result: NR2E3 ag-1)
Cc1sc2nc(SCC(=O)Nc3ccccc3F)[nH]c(=O)c2c1C	PG9 Ab binder 8.7 | PG9 binder conf 20.5 | PGV04 Ab binding 34.2
Cc1ccc(NC(=O)CNC(=O)c2sc3ccccc3c2Cl)nc1	PG9 Ab binder 15.0 | PG9 binder conf 13.3 | PGV04 Ab binding 27.9
Cc1cc(O)c2c(CN3CCN(Cc4ccccc4)CC3)cc(=O)oc2c1	none
CCCCNC(=O)NCC1CCN(Cc2ccc(OC)cc2)CC1	none (no result: PG9 Ab binder, NR2E3 ag-1, NR2E3 ag-2)
O=C(O)c1cnn(-c2nc(-c3ccc(Br)cc3)cs2)c1C(F)(F)F	PG9 Ab binder 9.6 | PG9 binder conf 13 | PGV04 Ab binding 23
O=C(NCc1ccccc1)OC1CCC12CCC(c1ccccc1)CC2 (stereo unspecified)	none (no result: PG9 Ab binder, NR2E3 ag-1, NR2E3 ag-2)
CCCC1CCC2(CC1)CCC2OC(=S)Nc1ccc(Cl)cc1 (stereo unspecified)	none (no result: PG9 Ab binder, NR2E3 ag-1, NR2E3 ag-2)
COc1cc(C(=O)Nc2cccc(-c3nc4cc(C)ccc4o3)c2C)cc(OC)c1OC	PG9 Ab binder 12 | PG9 binder conf 17 | PGV04 Ab binding 27
Cc1ccc(S(=O)(=O)c2nnn3c2nc(N2CCCCC2)c2ccccc23)cc1	none
COC(=O)[C@]12C[C@H](CC(=O)NCc3cccc(C(F)(F)F)c3)C(=O)N(Cc3ccco3)C1=C[C@H](C(C)(C)C)O[C@@H]2C	none (no result: PG9 Ab binder, NR2E3 ag-1, NR2E3 ag-2)
COc1ccc(NC(=O)CCn2c(=S)[nH]c3ccccc3c2=O)cc1	PG9 Ab binder 22 | PG9 binder conf 22 | PGV04 Ab binding 27
COc1ccccc1NC(=O)c1ccc(NC(=O)Cc2n[nH]c(=O)c3ccccc23)cc1	PG9 Ab binder 11 | PG9 binder conf 12 | PGV04 Ab binding 18
COc1cccc(NC(=O)CCc2nnc3ccc(N4CCN(c5cccc(OC)c5)CC4)nn23)c1	none (no result: PG9 Ab binder, Rev-erbA mod)
N#C/C(=C(/O)COC(=O)COc1cccc(Br)c1)c1nc2ccccc2[nH]1	PG9 Ab binder 12 | PG9 binder conf 19 | PGV04 Ab binding 31
O=c1[nH]c(SCc2n[nH]c(=S)n2-c2ccccc2)nc2ccccc12	none
COc1ccc(Cn2nnnc2C(c2cc3cccc(C)c3[nH]c2=O)N2CCOCC2)cc1 (stereo unspecified)	PG9 Ab binder 17 | PG9 binder conf 16 | PGV04 Ab binding 24
CC(=O)c1ccc(NC(=O)COc2ccccc2C(=O)Nc2ccccc2)cc1	none
CCOc1ccc(-c2nc(-c3ccncc3)no2)cc1OCC	none
COc1ccc(OC)c(S(=O)(=O)N2CCCCC2C(=O)N2CCN(Cc3ccc(F)cc3)CC2)c1 (stereo unspecified)	none (no result: PG9 Ab binder, NR2E3 ag-1, NR2E3 ag-2)
Cn1c(=O)c(Sc2ccccc2)c(O)c2ccccc21	none
CCC(C(=O)NC1CCCCC1)n1c2ccccc2c2nc(=O)cc(C)n21 (stereo unspecified)	PG9 Ab binder 16 | PG9 binder conf inactive | PGV04 Ab binding 9.5
CC(=O)CSc1nc(-c2cccs2)c(C#N)c(=O)[nH]1	PG9 Ab binder 49 (no result: NR2E3 ag-1) | PG9 binder conf 53 | PGV04 Ab binding 65
O=C(NCCCn1ccnc1)c1cc(-c2cccnc2)nc2ccc(Br)cc12	none
CCOC(=O)Cn1cc(C=O)c2ccccc21	none
Cc1nc(SCc2ccccc2)c2oc3ccccc3c2n1	none
CN(c1ccccc1)c1ncccn1	none
NS(=O)(=O)c1ccc(NC(=O)c2ccc(-c3ccccc3)cc2)cc1	PG9 Ab binder 9.3 (no result: NR2E3 ag-1) | PG9 binder conf 13 | PGV04 Ab binding 25
COc1ccc(CSc2nnc(SCC(=O)Nc3ccc(S(N)(=O)=O)cc3)s2)cc1	none (no result: PG9 Ab binder, NR2E3 ag-1, NR2E3 ag-2)
Nc1c(C(=O)NCc2ccccc2)sc2nc(N3CCOCC3)c3c(c12)CCCC3	PG9 Ab binder 10 | PG9 binder conf 8.6 | PGV04 Ab binding 16
CCOC(=O)C(C(C)=O)c1c(Br)c(O)c(O)c2c(C(=O)c3ccc(C)cc3)coc12 (stereo unspecified)	PG9 Ab binder 9.4 | PG9 binder conf 18 | PGV04 Ab binding 19
COc1ccc(NC(=O)c2oc3ccccc3c2NC(=O)C2CC2)cc1	PG9 Ab binder 11.9 | PG9 binder conf 9.0 | PGV04 Ab binding inactive | PG9 bind DR inactive | PGV04 binding DR inactive | PG126 DR counter inactive
CC1(C)CC(=O)C=C(Nc2ccccc2NC(=O)c2cc(F)cc(F)c2)C1	none (no result: PG9 Ab binder, NR2E3 ag-1, NR2E3 ag-2)
C[C@H]1[C@@H](OC(=O)NCc2ccccc2)CC[C@@]23CCCN2C(=O)CCC[C@@H]13	none (no result: PG9 Ab binder, NR2E3 ag-1, NR2E3 ag-2)
COc1ccc(NC(=O)CCCn2c(=S)[nH]c3ccccc3c2=O)cc1	none
Cc1cccc(NC(=O)CNC(=O)CCc2nc3sc4c(c3c(=O)[nH]2)CCCC4)c1C	PG9 Ab binder 22 | PG9 binder conf 21 | PGV04 Ab binding 40
O=C1COc2ccc(C(=O)COC(=O)CCSc3ccc(Cl)cc3)cc2N1	PG9 Ab binder 13.4 | PG9 binder conf 29.8 | PGV04 Ab binding 43.9
O=C(CSc1nc2ccccc2c(=O)n1Cc1ccc(Cl)cc1)NCc1cccs1	PG9 Ab binder 16.6 | PG9 binder conf 21.1 | PGV04 Ab binding 30.1
NC(=O)c1ccc(NC(=O)CNC(=O)c2sc3ccccc3c2Cl)cc1	PG9 Ab binder 18.4 | PG9 binder conf 22.0 | PGV04 Ab binding 27.9
Cc1ccc(NC(=O)c2c(C)noc2-c2snnc2C)cc1	none
COc1ccc2c(c1)CCC1(C)CC(=O)C(Br)=C21 (stereo unspecified)	PG9 Ab binder 14 (no result: NR2E3 ag-1) | PG9 binder conf 24 | PGV04 Ab binding 47
CCOc1ccc(C(=O)OCC(=O)NCCNC(=O)COC(=O)c2ccc(OCC)cc2)cc1	PG9 Ab binder 9.1 | PG9 binder conf 14 | PGV04 Ab binding 17
